According to ChEMBL document CHEMBL4354819, “Discovery of Novel Small Molecule Dual Inhibitors Targeting Toll-Like Receptors 7 and 8” (J Med Chem, 2019):
pIC50: −log10 of the molar value. The source made the active and inactive calls. The rule behind the calls is not given here.

Experiments:
[1] = molecular target: T1, Toll-like receptor 7 (Homo sapiens) (UniProt Q9NYK1); experiment: Inhibition of human TLR7 expressed in HEK293 cells assessed as reduction in R848-induced NFkappaB production incubated for 16 hrs by quanti-blue SEAP assay; type: cell-based
T1 sequence (whole entry): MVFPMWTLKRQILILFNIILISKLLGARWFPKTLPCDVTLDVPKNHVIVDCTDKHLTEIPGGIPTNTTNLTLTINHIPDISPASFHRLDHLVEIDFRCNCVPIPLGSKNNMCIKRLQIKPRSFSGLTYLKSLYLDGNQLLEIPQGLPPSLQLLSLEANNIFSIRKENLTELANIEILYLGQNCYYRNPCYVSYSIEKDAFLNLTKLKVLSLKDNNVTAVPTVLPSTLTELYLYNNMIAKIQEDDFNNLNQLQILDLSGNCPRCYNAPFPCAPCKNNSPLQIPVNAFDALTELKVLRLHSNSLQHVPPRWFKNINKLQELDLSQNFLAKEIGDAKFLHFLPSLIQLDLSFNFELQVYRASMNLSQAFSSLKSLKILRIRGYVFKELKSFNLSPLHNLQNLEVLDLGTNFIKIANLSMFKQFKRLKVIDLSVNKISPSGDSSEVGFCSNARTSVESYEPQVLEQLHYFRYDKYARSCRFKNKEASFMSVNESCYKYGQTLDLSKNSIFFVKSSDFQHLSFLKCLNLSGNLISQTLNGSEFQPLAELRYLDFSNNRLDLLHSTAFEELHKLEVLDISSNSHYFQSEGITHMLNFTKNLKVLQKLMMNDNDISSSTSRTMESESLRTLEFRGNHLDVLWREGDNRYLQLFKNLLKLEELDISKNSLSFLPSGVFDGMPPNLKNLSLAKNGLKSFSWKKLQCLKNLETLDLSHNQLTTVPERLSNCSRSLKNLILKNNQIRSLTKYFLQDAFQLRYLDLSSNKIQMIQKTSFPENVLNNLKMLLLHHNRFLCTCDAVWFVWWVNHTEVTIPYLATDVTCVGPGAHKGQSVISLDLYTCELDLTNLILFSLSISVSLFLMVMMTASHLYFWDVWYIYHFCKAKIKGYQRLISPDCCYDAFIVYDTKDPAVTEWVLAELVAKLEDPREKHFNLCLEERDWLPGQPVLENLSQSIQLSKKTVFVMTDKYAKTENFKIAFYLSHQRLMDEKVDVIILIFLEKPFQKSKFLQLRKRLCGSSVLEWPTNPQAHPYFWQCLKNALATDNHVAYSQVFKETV
In short: (§1)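 HEK 293-Blue cells stably expressing hTLR7 or hTLR8 with an inducible SEAP reporter were incubated 16 h with compound under 1 µg/mL R848 stimulation. SEAP was read at 620 nm. Data were normalized to the R848 control, and IC50 was taken from concentration-response curves. […] Mean ± s.d., n = 3 independent experiments.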

[2] = molecular target: T2, Toll-like receptor 8 (Homo sapiens) (UniProt Q9NR97); experiment: (§2) Inhibition of human TLR8 expressed in HEK293 cells assessed as reduction in R848-induced NFkappaB production incubated for 16 hrs by quanti-blue SEAP assay; type: cell-based; in short: as §1
T2 sequence (whole entry): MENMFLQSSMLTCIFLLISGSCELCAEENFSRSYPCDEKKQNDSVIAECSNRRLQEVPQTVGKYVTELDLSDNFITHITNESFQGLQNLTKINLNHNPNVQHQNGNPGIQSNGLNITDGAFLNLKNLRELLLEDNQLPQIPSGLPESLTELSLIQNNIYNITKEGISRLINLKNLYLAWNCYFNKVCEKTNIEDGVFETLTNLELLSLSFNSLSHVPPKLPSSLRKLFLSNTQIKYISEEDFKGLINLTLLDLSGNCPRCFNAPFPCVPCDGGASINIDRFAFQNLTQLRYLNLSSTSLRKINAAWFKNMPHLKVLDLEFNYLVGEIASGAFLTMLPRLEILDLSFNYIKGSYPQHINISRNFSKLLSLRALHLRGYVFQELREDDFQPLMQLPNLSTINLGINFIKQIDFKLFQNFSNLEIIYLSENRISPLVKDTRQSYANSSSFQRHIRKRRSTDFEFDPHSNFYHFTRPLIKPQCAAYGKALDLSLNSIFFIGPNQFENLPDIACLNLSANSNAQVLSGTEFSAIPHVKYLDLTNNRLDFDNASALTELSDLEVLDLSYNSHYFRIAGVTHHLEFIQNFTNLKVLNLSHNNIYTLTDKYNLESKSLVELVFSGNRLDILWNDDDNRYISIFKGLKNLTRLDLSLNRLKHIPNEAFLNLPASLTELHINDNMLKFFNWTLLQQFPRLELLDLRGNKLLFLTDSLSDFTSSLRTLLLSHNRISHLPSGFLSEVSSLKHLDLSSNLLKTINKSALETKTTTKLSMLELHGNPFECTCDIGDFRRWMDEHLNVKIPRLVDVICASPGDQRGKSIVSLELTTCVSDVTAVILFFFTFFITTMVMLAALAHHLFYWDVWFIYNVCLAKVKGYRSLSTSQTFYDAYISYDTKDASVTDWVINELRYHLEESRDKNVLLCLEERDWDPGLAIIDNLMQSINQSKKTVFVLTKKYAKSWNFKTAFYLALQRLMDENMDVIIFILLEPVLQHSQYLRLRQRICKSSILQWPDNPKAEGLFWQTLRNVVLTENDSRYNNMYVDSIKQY

Toll-like receptor 8 = molecular target: T3, Toll-like receptor 8 (Homo sapiens, UniProt Q9NR97); experiment: as §2; type: cell-based; in short: as §1
T3 sequence (Q9NR97 whole entry): T2 sequence (whole entry)

HEK293 [3] = experiment: Cytotoxicity against human HEK293 cells transfected with human TLR8 assessed as reduction in cell viability up to 5 uM incubated for 16 hrs by WST-1 assay; type: cell-based; conditions: hek293, 16 h
[4] = molecular target: Toll-like receptor 4 (Homo sapiens) (UniProt O00206); experiment: Inhibition of human TLR4 expressed in HEK293 cells assessed as reduction in LPS-induced NFkappaB production at 1.5 to 5 uM incubated for 16 hrs by quanti-blue SEAP assay; type: cell-based
Sequence of Toll-like receptor 4 (Homo sapiens) (O00206 whole entry): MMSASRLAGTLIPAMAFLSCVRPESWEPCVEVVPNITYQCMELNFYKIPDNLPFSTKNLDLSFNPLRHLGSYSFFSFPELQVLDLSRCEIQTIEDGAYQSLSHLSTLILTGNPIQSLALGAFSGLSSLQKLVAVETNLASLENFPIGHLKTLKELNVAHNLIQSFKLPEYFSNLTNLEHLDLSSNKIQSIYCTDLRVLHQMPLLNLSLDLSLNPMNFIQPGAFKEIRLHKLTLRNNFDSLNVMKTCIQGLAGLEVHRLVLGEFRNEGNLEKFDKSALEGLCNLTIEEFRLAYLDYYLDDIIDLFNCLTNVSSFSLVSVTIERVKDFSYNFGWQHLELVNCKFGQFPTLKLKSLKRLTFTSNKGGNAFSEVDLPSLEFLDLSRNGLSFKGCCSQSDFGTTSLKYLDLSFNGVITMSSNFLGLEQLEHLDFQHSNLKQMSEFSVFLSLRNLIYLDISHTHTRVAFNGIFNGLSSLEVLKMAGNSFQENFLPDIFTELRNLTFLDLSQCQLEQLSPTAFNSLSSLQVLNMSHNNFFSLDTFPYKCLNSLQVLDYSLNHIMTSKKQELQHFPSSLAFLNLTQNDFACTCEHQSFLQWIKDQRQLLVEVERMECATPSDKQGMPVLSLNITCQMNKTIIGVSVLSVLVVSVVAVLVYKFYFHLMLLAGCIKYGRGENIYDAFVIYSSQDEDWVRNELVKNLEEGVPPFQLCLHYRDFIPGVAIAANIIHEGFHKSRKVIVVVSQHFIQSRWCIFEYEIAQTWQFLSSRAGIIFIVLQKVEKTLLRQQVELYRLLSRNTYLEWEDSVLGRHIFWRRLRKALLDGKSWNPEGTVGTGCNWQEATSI
In short: (§3)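 Selectivity panel in stably transfected HEK 293-Blue cells, each overexpressing one human TLR with an inducible SEAP reporter. Agonists: Pam3CSK4 (TLR1/2), Pam2CSK4 (TLR2/6), poly(I:C) (TLR3), LPS (TLR4), R848 (TLR7/8), ODN 2006 (TLR9). Cells were exposed to compound for 16 h. Activity = (raw − untreated)/(ligand + solvent − untreated), with ligand + solvent set as 100%.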

[5] = molecular target: Toll-like receptor 3 (Homo sapiens) (UniProt O15455); experiment: Inhibition of human TLR3 expressed in HEK293 cells assessed as reduction in poly(I:C)-induced NFkappaB production at 1.5 to 5 uM incubated for 16 hrs by quanti-blue SEAP assay; type: cell-based; in short: as §3
Sequence of Toll-like receptor 3 (Homo sapiens) (O15455 whole entry): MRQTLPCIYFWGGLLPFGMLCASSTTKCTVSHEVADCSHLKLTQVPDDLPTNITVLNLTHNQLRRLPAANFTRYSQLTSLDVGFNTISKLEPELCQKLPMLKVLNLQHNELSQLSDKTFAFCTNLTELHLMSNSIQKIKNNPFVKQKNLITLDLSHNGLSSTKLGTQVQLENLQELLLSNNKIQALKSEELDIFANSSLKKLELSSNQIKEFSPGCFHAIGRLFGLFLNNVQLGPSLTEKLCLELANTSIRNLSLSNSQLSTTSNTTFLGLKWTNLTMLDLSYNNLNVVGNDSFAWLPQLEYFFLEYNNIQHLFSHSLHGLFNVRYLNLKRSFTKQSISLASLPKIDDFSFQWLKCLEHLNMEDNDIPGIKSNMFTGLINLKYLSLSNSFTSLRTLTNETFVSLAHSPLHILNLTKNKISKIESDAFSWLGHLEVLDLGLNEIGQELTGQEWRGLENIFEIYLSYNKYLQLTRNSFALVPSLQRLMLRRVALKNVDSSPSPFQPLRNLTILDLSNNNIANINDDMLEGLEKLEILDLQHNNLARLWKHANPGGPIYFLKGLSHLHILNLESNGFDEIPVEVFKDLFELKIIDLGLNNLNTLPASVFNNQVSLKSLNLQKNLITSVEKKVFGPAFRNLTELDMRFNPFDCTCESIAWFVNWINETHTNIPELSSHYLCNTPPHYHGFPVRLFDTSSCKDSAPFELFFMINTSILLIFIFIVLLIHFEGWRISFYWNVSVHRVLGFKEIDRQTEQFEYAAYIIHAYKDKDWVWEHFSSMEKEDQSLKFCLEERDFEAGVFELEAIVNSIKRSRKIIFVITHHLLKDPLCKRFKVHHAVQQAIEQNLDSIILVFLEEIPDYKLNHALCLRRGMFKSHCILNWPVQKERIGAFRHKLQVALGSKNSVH

[6] = molecular target: T1, Toll-like receptor 7 (Homo sapiens); experiment: Inhibition of human TLR7 expressed in HEK293 cells assessed as reduction in resiquimod-induced NFkappaB production at 1.5 to 5 uM incubated for 16 hrs by quanti-blue SEAP assay; type: cell-based; in short: as §3
HEK293 [7] = experiment: Inhibition of human TLR1/2 expressed in HEK293 cells assessed as reduction in Pam3CSK4-induced NFkappaB production at 1.5 to 5 uM incubated for 16 hrs by quanti-blue SEAP assay; type: cell-based; in short: as §3
TLR2/TLR6 (Homo sapiens) = TLR2/TLR6 (Homo sapiens) (UniProt O60603+Q9Y2C9); experiment: Inhibition of human TLR2/6 expressed in HEK293 cells assessed as reduction in Pam2CSK4-induced NFkappaB production at 1.5 to 5 uM incubated for 16 hrs by quanti-blue SEAP assay; type: cell-based; in short: as §3
[8] = molecular target: T2, Toll-like receptor 8 (Homo sapiens); experiment: Inhibition of human TLR8 expressed in HEK293 cells assessed as reduction in R848-induced NFkappaB production at 1.5 to 5 uM incubated for 16 hrs by quanti-blue SEAP assay; type: cell-based; in short: as §3
[9] = molecular target: T2, Toll-like receptor 8 (Homo sapiens); experiment: Inhibition of human TLR8 expressed in HEK293 cells assessed as reduction in R848-induced NFkappaB production at 1.5 to 5 uM incubated for 16 hrs by quanti-blue SEAP assay

N#Cc1c(Cl)cccc1Oc1ccc(-c2nnco2)cc1
inhibition [1]: Dose-dependent effect | inhibition [2]: Dose-dependent effect | pIC50 (Toll-like receptor 8): 5.85 | Activity (HEK293 [3]): Non-Toxic | inhibition [4]: inactive | inhibition [5]: inactive | inhibition [6]: inactive | inhibition (HEK293 [7]): inactive | inhibition (TLR2/TLR6 (Homo sapiens)): inactive | inhibition [8]: Active | inhibition [9]: Active
